Test results taken from ChEMBL document CHEMBL1255192, “3-alkylthio-1,2,4-triazine dimers with potent antimalarial activity” (Bioorg Med Chem Lett, 2010).
In brackets after ≈: the same amount, converted by molar mass.

How the values were obtained:
[1] = Solubility of the compound at pH 6.5; format: physicochemical; details: buffer
[2] = Distribution coefficient log D of the compound at pH 7.4; format: physicochemical; details: octanol/water
Method in brief: (§1)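 Log D at each pH was estimated by a chromatographic method.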

HEK293 = experiment: Cytotoxicity against HEK293 cells; format: cell-based; details: Homo sapiens
Method in brief: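 HEK 293 cell toxicity assay, with puromycin as the control. Read-out is EC50.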

[3] = Solubility of the compound at pH 2; format: physicochemical; details: buffer
[4] = Distribution coefficient log D of the compound at pH 3; format: physicochemical; details: octanol/water; method in brief: as §1
Plasmodium falciparum [5] = experiment: Antimalarial activity against Plasmodium falciparum 3D7 infected in human erythrocyte; format: functional, organism-based
Method in brief: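 Asexual erythrocytic-stage culture of the P. falciparum 3D7 strain, with chloroquine as the reference control. Read-out is EC50.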

[6] = Intrinsic clearance in human liver microsomes; format: ADME, Microsome
Method in brief: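 Compound was incubated with human liver microsomes. Parent loss and metabolites were followed by LCMS. Concentration versus time was fitted to exponential decay to get the first-order depletion rate constant, which gave in vitro CLint and a predicted hepatic extraction ratio.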

Plasmodium falciparum [7] = experiment: Antimalarial activity against Plasmodium falciparum Dd2 infected in human erythrocyte; format: functional, organism-based
Method in brief: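 Chloroquine-resistant P. falciparum Dd2 grown at the erythrocytic stage, with chloroquine as the control. EC50 was determined.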

L6 = experiment: Cytotoxicity against rat L6 cells; format: cell-based

Structure (SMILES): CSc1nncc(-c2cnnc(SC)n2)n1
- solubility [1]: 14.5 µM (≈ 3.66 µg/mL)
- logD [2]: 2.4
- EC50 (HEK293): 68 µM
- solubility [3]: 15.3 µM (≈ 3.86 µg/mL)
- logD [4]: 2.4

Structure (SMILES): CCSc1nncc(-c2cnnc(SCC)n2)n1
- EC50 (HEK293): 84 µM

Structure (SMILES): CCCSc1nncc(-c2cnnc(SCCC)n2)n1
- EC50 (HEK293): > 115 µM

Structure (SMILES): CSc1nncc(-c2cnnc(OCCN(C)C)n2)n1
- EC50 (HEK293): 24 µM

Structure (SMILES): CCc1nncc(-c2cnnc(CC)n2)n1
- solubility [1]: 311 µM (≈ 67.3 µg/mL)
- EC50 (Plasmodium falciparum [5]): 1600 nM
- microsomal CLint [6]: 11.7 µL/min/mg
- logD [2]: 1.6
- solubility [3]: 426 µM (≈ 92.1 µg/mL)
- logD [4]: 1.6

Structure (SMILES): COc1nncc(-c2cnnc(OC)n2)n1
- EC50 (HEK293): 36 µM

Structure (SMILES): CCCCSc1nncc(-c2cnnc(SCCCC)n2)n1
- EC50 (HEK293): > 115 µM

Structure (SMILES): CN(C)CCSc1nncc(-c2cnnc(SCCN(C)C)n2)n1
- EC50 (Plasmodium falciparum [5]): 470 nM
- EC50 (HEK293): 25 µM
- EC50 (Plasmodium falciparum [7]): 620 nM

Structure (SMILES): CCN(CC)CCSc1nncc(-c2cnnc(SC)n2)n1
- EC50 (Plasmodium falciparum [5]): 23 nM
- EC50 (HEK293): 9 µM
- EC50 (Plasmodium falciparum [7]): 12 nM

Structure (SMILES): CCN(CC)CCSc1nncc(-c2cnnc(SCCN(CC)CC)n2)n1
- EC50 (Plasmodium falciparum [5]): 440 nM
- EC50 (HEK293): 16 µM
- EC50 (Plasmodium falciparum [7]): 790 nM

Structure (SMILES): COc1nncc(-c2cnnc(SC)n2)n1
- EC50 (L6): 33 µM
- EC50 (HEK293): 18 µM
